Rows were chosen to be rich in hits. Some 1.5% of all compounds tested hit in one or more screens of this group.
DAGLB inhibitor – diacylglycerol lipase beta (human) inhibition; Q8NCG7; HEK293T DAGLB membrane lysate, EnzChek fluorogenic substrate; inhibition, % at 5.17 µM; actives 0.059% (n = 340,000); in the data active = inhibition above about 34%;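 note: 0% = enzyme with vehicle and 100% = wells lacking enzyme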
Target sequence (Q8NCG7 whole entry, looked up): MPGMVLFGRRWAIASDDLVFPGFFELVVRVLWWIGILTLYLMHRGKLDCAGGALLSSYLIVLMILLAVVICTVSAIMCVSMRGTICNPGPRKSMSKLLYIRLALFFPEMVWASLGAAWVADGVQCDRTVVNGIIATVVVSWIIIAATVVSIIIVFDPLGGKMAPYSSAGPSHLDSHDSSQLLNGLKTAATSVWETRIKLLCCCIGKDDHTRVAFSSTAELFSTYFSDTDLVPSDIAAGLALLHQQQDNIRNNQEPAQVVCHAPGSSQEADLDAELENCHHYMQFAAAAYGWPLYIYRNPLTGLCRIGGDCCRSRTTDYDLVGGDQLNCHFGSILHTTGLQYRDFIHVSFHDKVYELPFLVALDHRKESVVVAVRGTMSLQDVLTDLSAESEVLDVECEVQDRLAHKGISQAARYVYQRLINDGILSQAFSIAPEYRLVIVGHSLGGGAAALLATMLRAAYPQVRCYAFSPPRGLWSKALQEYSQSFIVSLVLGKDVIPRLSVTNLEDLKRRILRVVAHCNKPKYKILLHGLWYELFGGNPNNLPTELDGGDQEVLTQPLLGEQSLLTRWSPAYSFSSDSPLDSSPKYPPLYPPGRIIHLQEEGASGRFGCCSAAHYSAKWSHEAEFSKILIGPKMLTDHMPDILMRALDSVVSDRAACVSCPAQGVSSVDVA
CTSL1 counter – cathepsin L1 inhibition, PFM18AAP counter-screen. actives 0.49% (n = 300,000). recombinant F. hepatica cathepsin L1, Z-Leu-Arg-MCA fluorescence. inhibition, % at 5.96 µM. AID 1906;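 active = inhibition above the mean of all tested compounds plus 3 SD, set per screening campaign, cut at about 17% in these data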;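 note: 0% = plate median of test compound wells and 100% = 1 µM Z-Phe-Ala-diazomethylketone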
CendR NRP1 mod – modulators of CendR peptide binding to human neuropilin-1 | O14786 | actives 0.85% (n = 360,000) | FAM-RPARPAR peptide binding to NRP-1, fluorescence polarization | inhibition, % at 25 µM;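 active = inhibition or corrected inhibition above about 18%, plus a signal ratio from 0.5 to 1.5, limit read from the data, passing the limit was not always enough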
UCH37 inh – human UCH37 deubiquitinating enzyme inhibition | inhibition, % (test concentration not listed) | actives 0.33% (n = 330,000) | Q9Y5K5 | purified proteasome/UCH37, Ub-AMC cleavage fluorescence | AID 588478;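 active = mean inhibition over replicate wells above about 20%, limit read from the data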;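 note: 0% = compound-free wells with enzyme and 100% = wells lacking proteasome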
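Test system – human UCH37 enzyme supplied as purified proteasome complex · Incubation – 30 min preincubation with enzyme, 25 min cleavage at room temperature · Detection – AMC fluorescence from Ub-AMC cleavage, excitation 355 nm, emission 460 nm · Benchmarks – no-proteasome wells (full inhibition) and compound-free wells (no inhibition)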
MT1-MMP act inh – MT1-MMP (human) activation inhibition. P50281. HT1080 RFP-PRO-GFP cells, GFP/RFP ratio fluorescence, overnight; percent of plate control window, DMSO zero. GFP/RFP ratio change, % at 20 µM. actives 0.061% (n = 360,000). AID 651647;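 active = GFP/RFP ratio change of at least 30% with cell ATP level not reduced by more than half and red fluorescence within 50% of control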
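Test system: HT1080 cells expressing an RFP-PRO-GFP fluorescent reporter construct / Compound dosing: single-point 20 µM compound, 1% DMSO / Schedule: cells overnight before dosing, compound overnight, 37 °C, 5% CO2 / Evaluation: GFP/RFP fluorescence ratio / Control set: DMSO and RFP-L50D-GFP cell wells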
UCH37 reconfirm – reconfirmed inhibitor of human deubiquitinase UCH37. shares compounds with UCH37 inh. Proteasome-bound UCH37, Ub-AMC cleavage fluorescence. inhibition, % at 20 µM. actives 27% (n = 480). AID 624100;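 active = average inhibition over replicates above about 50%, so the earlier screening hit is confirmed, limit read from the data; inactive = the rest, counted as false positives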;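 note: based on cleavage rate fitted by regression over a 30 min kinetic read; 0% = proteasome plus Ub-AMC and 100% = Ub-AMC without proteasome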
Active calls of the source: *; · = not tested or not shown.

SMILES | DAGLB inhibitor | CTSL1 counter | CendR NRP1 mod | UCH37 inh | MT1-MMP act inh | UCH37 reconfirm
CN(N=Cc1ccncc1)c1cnc2ccccc2n1 | · | · | · | -81.5 | · | ·
COCCNC(=O)/C(C#N)=C/c1ccc(-c2ccc(OC)cc2[N+](=O)[O-])o1 | -0.6 | 6.2 | -14.3 | 51.9* | -4.4 | 30.3
CC(=NNc1ccc(F)cc1)c1ccc(N2CCOCC2)c(F)c1 | · | · | · | 0.3 | · | ·
COCCn1c(COc2ccc(C)cc2)nc2ccccc21 | -4.1 | 0.2 | 12.4 | 35.6* | -0.9 | 3.1
O=C(CCCCCNC(=O)c1ccccc1Cl)NN=Cc1ccco1 | · | · | · | 3.2 | · | ·
Cc1ccccc1OCC(=O)NCc1ccccc1 | -2.4 | 1.9 | -4.5 | 41.1* | 1.1 | 15.4
N#CC(=NNc1ccc([N+](=O)[O-])cc1)C(N)=S | · | · | · | 29.0* | · | 18.9
CCCCCCCCCCCCCCCC[n+]1ccc(C=NO)cc1 | · | · | · | 53.0* | · | 57.0*
CCN(CC)CCN1CCN(c2cncc(-c3cccc(N)c3)n2)CC1 | · | · | 2.0 | · | 4.7 | ·
COC(=O)C1SCC2C(=O)N(Cc3ccc(Cl)c(Cl)c3)CC(=O)N21 (stereo not drawn) | 1.8 | 2.3 | 0.2 | 28.9* | 1.5 | 20.8
CCCN1CCC(=O)N([C@H](CSc2ccccc2)CC(C)C)CC1 | 2.7 | -6.9 | 1.3 | 3.2 | 1.3 | ·
COCCNC(=O)/C(C#N)=C/c1ccc(N2CCOCC2)o1 | -1.5 | 6.1 | -163.7 | 37.6* | -49.3 | 36.1
CC(C)NC(=O)/C(C#N)=C/c1ccc(N(C)C)o1 | -2.7 | 6.0 | -150.8 | 32.4* | -57.1 | 34.4
COc1ccc(/C(O)=C2/C(=O)C(=O)N(CCCN3CCOCC3)C2c2ccc(OC)cc2)cc1 (stereo not drawn) | -0.2 | -0.8 | -9.1 | 8.2 | -0.2 | ·
CCOc1ccc(C2/C(=C(/O)c3ccc(F)cc3)C(=O)C(=O)N2CCCN(C)C)cc1 (stereo not drawn) | 0.5 | -3.0 | 15.4 | 35.1* | 0.3 | 15.9
CN(C)c1cc(NN=Cc2ccccc2)nc(N(C)C)n1 | · | · | · | 3.4 | · | ·
C#CCOCCOCCOCCNc1nc(N2CCN(C(=O)[C@H]([C@@H](C)CC)n3cc([C@@H](N)CC(C)C)nn3)CC2)nc(N2CCN(C(=O)[C@H](CCCCN)n3cc([C@@H](N)CC(C)C)nn3)CC2)n1 | -0.1 | 9.9 | · | -0.2 | · | ·
CC(=NNC(=O)c1nnn(-c2nonc2N)c1CN(C)c1ccccc1)c1ccccn1 | · | · | · | 6.3 | · | ·
CN1CCC/C1=C/C=C1\SC(=S)NC1=O | -91.1 | 10.2 | 124.0 | 35.3* | -82.6 | 33.7
Cc1cc(C)c2ccc(C=NO)nc2c1O | · | · | · | 1.6 | · | ·
Cc1ccc(-c2noc(-c3ccccc3C(=O)N3CCCC3)n2)cc1 | -2.9 | 1.4 | 4.4 | 5.4 | -2.5 | ·
Oc1ccc(N=Nc2ccccc2-c2nn[nH]n2)c(O)c1 | 20.4 | 2.8 | 9.5 | 26.9* | 17.9 | 25.8
CC(=O)OCN(C#N)c1nc(N(C)C)nc(N(C)C)n1 | -0.6 | -22.7 | 1.3 | 6.0 | 1.8 | ·
COc1ccccc1C=NNC(=O)C(=O)N1CCN(c2ccccc2OC)CC1 | · | · | · | -0.5 | · | ·
CSc1nnc(NC(=O)c2cc(=O)c3cc(C)cc(C)c3o2)s1 | -1.2 | 4.8 | 12.4 | 34.2* | 1.2 | 9.4
SMILES | DAGLB inhibitor | CTSL1 counter | CendR NRP1 mod | UCH37 inh | MT1-MMP act inh | UCH37 reconfirm
COc1ccc(Cc2nnc(NN=C(C)c3ccccc3)[nH]c2=O)cc1OC | · | · | · | 3.2 | · | ·
CCCN=C1CC(C)(C)CC(=O)/C1=C(\O)CCC | · | · | · | 2.2 | · | ·
N#C/C(=C\c1ccc(N2CCOCC2)o1)C(=O)NC1CCCCC1 | -11.0 | 9.7 | -260.3 | 29.6* | -131.9 | 20.2
N#C/C(=C\c1ccc(N2CCOCC2)o1)C(=O)NCC1CCCO1 (stereo not drawn) | -2.0 | 9.1 | -257.0 | 30.7* | -55.4 | 40.1
C=CCOc1ccc(C2/C(=C(/O)c3ccc(OC)cc3)C(=O)C(=O)N2CCN2CCNCC2)cc1 (stereo not drawn) | -0.1 | -2.5 | -2.6 | 55.2* | 0.4 | 7.3
COC/C=C/C1=CC2=CC(=O)C(C)(OC(=O)c3cnc4ccccc4n3)C(=O)C2=CN1c1ccc(OC)cc1 (stereo not drawn) | 14.3 | -6.1 | 21.2 | -1.6 | 0.2 | ·
O=C(Cc1ccccc1)NN=Cc1cc(Br)cc(Cl)c1O | · | · | · | -12.5 | · | ·
O=C1C(=C(O)c2ccccc2)C(=O)c2ccccc21 | 1.9 | 2.4 | 16.0 | 16.3 | -137.7 | ·
O=C1CCN(CCc2ccccc2)CCN1[C@H](COc1ccccc1)Cc1ccccc1 | -8.0 | -1.9 | 0.9 | 5.5 | 7.4 | ·
